A short description of data set [1]: Solubility of the compound in Japanese pharmacopoeia first fluid at pH 1.2 at 10 mM after 12 hrs. The class given is physicochemical. The essentials: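 Solubility measured in Japanese Pharmacopoeia First Fluid, pH 1.2.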
A short description of data set [2]: Solubility of the compound in Japanese pharmacopoeia second fluid at pH 6.8 at 10 mM after 12 hrs. Format: physicochemical. The essentials:
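Solubility measured in Japanese Pharmacopoeia Second Fluid, pH 6.8.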

Data set [3] can be described thus: Metabolic stability in human liver microsomes at 1 uM after 20 to 30 mins by LC/MS/MS analysis in presence of NADPH. Format: ADME, Microsome. As to conditions: read-out: Stability. The essentials: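 Metabolic stability read as percent remaining after incubation with human liver microsomes in vitro.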
For orientation: Liver microsomes are vesicles of endoplasmic reticulum, rich in cytochrome P450 enzymes.

Data set [4] is described as follows: 1-Octanol-phosphate buffered saline distribution coefficient, log D of the compound at pH 7.4 after 30 mins by shake flask method. The class given is physicochemical. The essentials: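 Log D measured as the partition between 1-octanol and phosphate buffered saline, pH 7.4.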

Molecules are shown by their SMILES. In brackets after ≈: the same amount, converted by molar mass.

As a reminder, the solubility is the concentration that dissolves in the medium under given conditions. The low end stands for a poorly soluble substance, the high end for a readily soluble substance. Consider `CN1CCc2nc(C(=O)Nc3cc(C(=O)NS(C)(=O)=O)ccc3CNC(=O)c3ccc(Cl)s3)sc2C1`, for which the solubility at 12 h, 10000 µM in data set [1] is 0.99 mg/mL (≈ 1740 µM); in data set [2], 1 mg/mL (≈ 1760 µM).
The logD is lipophilicity at a set pH, counting ionised and neutral species. On to `O=C(O)c1ccc(CNC(=O)c2ccc(Cl)s2)c(NC(=O)c2nc3c(s2)COCC3)c1`, for which the remaining at 1 µM in data set [3] was found to be 82%. The same compound showed a logD at 0.5 h in data set [4] of 0.02. The solubility at 12 h, 10000 µM in data set [1] is 0.002 mg/mL (≈ 4.18 µM); in data set [2] it was 0.95 mg/mL (≈ 1990 µM).
On the same counts, the results for `CC(C)N1CCc2nc(C(=O)Nc3c(CCC(=O)Nc4ccc(Cl)cc4)cccc3C(=O)O)sc2C1` are 100%, 0.66, 1 mg/mL (≈ 1900 µM) and 0.83 mg/mL (≈ 1570 µM).
Consider `CNC(=O)c1cccc(CNC(=O)c2ccc(Cl)s2)c1NC(=O)c1nc2c(s1)CN(C)CC2`, for which the remaining at 1 µM in data set [3] was determined as 80%. The solubility at 12 h, 10000 µM in data set [1] turned out to be 0.83 mg/mL (≈ 1650 µM); in data set [2], 0.13 mg/mL (≈ 258 µM).
For the compound `CN1CCc2nc(C(=O)Nc3cc(C(=O)O)ccc3CNC(=O)c3ccc(Cl)s3)sc2C1`, the remaining at 1 µM in data set [3] is 71%. Besides, in data set [4], the logD at 0.5 h is -0.29. In addition, the solubility at 12 h, 10000 µM in data set [1] is 0.055 mg/mL (≈ 112 µM); in data set [2] it was greater than 0.85 mg/mL.
`CN1CCc2nc(C(=O)Nc3cc(C(=O)O)ccc3CCC(=O)Nc3ccc(Cl)cc3)sc2C1`: in data set [3], the remaining at 1 µM was 95%. For the same compound, in data set [4], the logD at 0.5 h was 0.27. Moreover, the solubility at 12 h, 10000 µM in data set [1] was determined as 0.43 mg/mL (≈ 862 µM); in data set [2] it was 0.024 mg/mL (≈ 48.1 µM).
On to `CN1CCc2nc(C(=O)Nc3cc(-c4nnn[nH]4)ccc3CNC(=O)c3ccc(Cl)s3)sc2C1`, for which the solubility at 12 h, 10000 µM was 0.32 mg/mL (≈ 621 µM) in data set [1] and 0.47 mg/mL (≈ 913 µM) in data set [2].
On to `CNC(=O)c1ccc(CNC(=O)c2ccc(Cl)s2)c(NC(=O)c2nc3c(s2)CN(C)CC3)c1`, for which, in data set [3], the remaining at 1 µM came out at 85%. Also, the figures for the solubility at 12 h, 10000 µM in data set [1] and in data set [2] were 0.14 mg/mL (≈ 278 µM) and 0.0027 mg/mL (≈ 5.36 µM), respectively.
As for `CC(C)Oc1cc(C(=O)O)cc(NC(=O)c2nc3c(s2)CN(C(C)C)CC3)c1CCC(=O)Nc1ccc(Cl)cc1`, the remaining at 1 µM in data set [3] worked out at 86%. Besides, the logD at 0.5 h in data set [4] is 1.91. Besides, the solubility at 12 h, 10000 µM in data set [1] came to 0.32 mg/mL (≈ 547 µM); in data set [2], 0.13 mg/mL (≈ 222 µM).
Consider `COC(=O)c1ccc(CNC(=O)c2ccc(Cl)s2)c(NC(=O)c2nc3c(s2)CN(C)CC3)c1`, for which, in data set [3], the remaining at 1 µM was determined as 42%. Further, the solubility at 12 h, 10000 µM in data set [1] is 0.89 mg/mL (≈ 1760 µM); in data set [2], 0.052 mg/mL (≈ 103 µM).
Regarding `CN1CCc2nc(C(=O)Nc3ccccc3CNC(=O)c3ccc(Cl)s3)sc2C1`, the remaining at 1 µM in data set [3] was 53%.
For the compound `CN1CCc2nc(C(=O)Nc3c(CNC(=O)c4ccc(Cl)s4)cccc3C(=O)N(C)C)sc2C1`, the remaining at 1 µM in data set [3] amounted to 81%. The values for the solubility at 12 h, 10000 µM in data set [1] and in data set [2] were 0.9 mg/mL (≈ 1740 µM) and 0.98 mg/mL (≈ 1890 µM), respectively.
Consider `CN1CCc2nc(C(=O)Nc3c(CNC(=O)c4ccc(Cl)s4)cccc3C(=O)O)sc2C1`, for which the logD at 0.5 h in data set [4] was -0.38. Further, the solubility at 12 h, 10000 µM in data set [1] was 0.71 mg/mL (≈ 1450 µM); in data set [2], greater than 0.8 mg/mL.
With `CN1CCc2nc(C(=O)Nc3cc(C(N)=O)ccc3CNC(=O)c3ccc(Cl)s3)sc2C1`, the remaining at 1 µM in data set [3] worked out at 77%. Further, the solubility at 12 h, 10000 µM in data set [1] is 0.03 mg/mL (≈ 61.2 µM); in data set [2] it was less than 0.0024 mg/mL.
For `CN1CCc2nc(C(=O)Nc3cc(C(=O)N(C)C)ccc3CNC(=O)c3ccc(Cl)s3)sc2C1`, in that order: 67%, greater than 0.9 mg/mL and 0.83 mg/mL (≈ 1600 µM).
On the same counts, the results for `CN1CCc2nc(C(=O)Nc3c(CNC(=O)c4ccc(Cl)s4)cccc3C(N)=O)sc2C1` are 94%, 0.74 mg/mL (≈ 1510 µM) and 0.71 mg/mL (≈ 1450 µM).
For the compound `CN1CCc2nc(C(=O)Nc3ccc(C(=O)O)cc3CNC(=O)c3ccc(Cl)s3)sc2C1`, the remaining at 1 µM in data set [3] amounted to 95%. For the same compound, the solubility at 12 h, 10000 µM in data set [1] came to 0.072 mg/mL (≈ 147 µM); in data set [2], 0.013 mg/mL (≈ 26.5 µM).

The values above are taken from ChEMBL document CHEMBL1921766, “Orally active zwitterionic factor Xa inhibitors with long duration of action” (Bioorg Med Chem Lett, 2011).
